What was measured:
Type in all cases: protein assay
[1] = biological target: Alpha-1,2-mannosidase (BT_3858) (Bacteroides thetaiotaomicron, UniProt Q8A113); assay: Inhibition of Bacteroides thetaiotaomicron GH92 alpha-mannosidase 3858 assessed as reduction of mannose release using 4NP-mannopyranoside substrate
Outline: (§1)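 Recombinant His-tagged GH92 enzymes were expressed in E. coli Tuner or B834 and purified by IMAC. Mannose release was measured at 37 °C in 100 mM MOPS, pH 7.0, with 2 mM CaCl2. The read-out was a coupled-enzyme mannose detection system with ATP and NADP+ at 1 mM, following NADPH at 340 nm. At least five inhibitor concentrations were tested, with substrate ≪ Km. Ki was taken from the x-intercept of […] versus inhibitor concentration.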

[2] = biological target: Alpha-1,2-mannosidase family protein (BT_1032) (Bacteroides thetaiotaomicron, UniProt Q8A8Y5); assay: Inhibition of Bacteroides thetaiotaomicron GH92 alpha-mannosidase 1032 assessed as reduction of mannose release using 4NP-mannopyranoside substrate; outline: as §1
[3] = biological target: Glycoside hydrolase family 92 (BT_3962) (Bacteroides thetaiotaomicron, UniProt Q8A0Q9); assay: Inhibition of Bacteroides thetaiotaomicron GH92 alpha-mannosidase 3962 assessed as reduction of mannose release using 4NP-mannopyranoside substrate; outline: as §1
[4] = biological target: Glycoside hydrolase family 92 (BT_3963) (Bacteroides thetaiotaomicron, UniProt Q8A0Q8); assay: Inhibition of Bacteroides thetaiotaomicron GH92 alpha-mannosidase 3963 assessed as reduction of mannose release using 4NP-mannopyranoside substrate; outline: as §1
[5] = biological target: Alpha-1,2-mannosidase, putative (BT_3130) (Bacteroides thetaiotaomicron, UniProt Q8A325); assay: Inhibition of Bacteroides thetaiotaomicron GH92 alpha-mannosidase 3130 assessed as reduction of mannose release using 4NP-mannopyranoside substrate; outline: as §1
[6] = biological target: Alpha-1,2-mannosidase (BT_3991) (Bacteroides thetaiotaomicron, UniProt Q8A0N0); assay: Inhibition of Bacteroides thetaiotaomicron GH92 alpha-mannosidase 3991 assessed as reduction of mannose release using 4NP-mannopyranoside substrate; outline: as §1
[7] = biological target: Alpha-1,2-mannosidase (BT_3994) (Bacteroides thetaiotaomicron, UniProt Q8A0M7); assay: Inhibition of Bacteroides thetaiotaomicron GH92 alpha-mannosidase 3994 assessed as reduction of mannose release using 4NP-mannopyranoside substrate; outline: as §1
[8] = biological target: Alpha-1,2-mannosidase (BT_2948) (Bacteroides thetaiotaomicron, UniProt Q8A3K6); assay: Inhibition of Bacteroides thetaiotaomicron GH92 alpha-mannosidase 2948 assessed as reduction of mannose release using 4NP-mannopyranoside substrate; outline: as §1
[9] = biological target: Alpha-1,2-mannosidase, putative (BT_4073) (Bacteroides thetaiotaomicron, UniProt Q8A0E8); assay: Inhibition of Bacteroides thetaiotaomicron GH92 alpha-mannosidase 4073 assessed as reduction of mannose release using 4NP-mannopyranoside substrate; outline: as §1
[10] = biological target: Alpha-1,2-mannosidase (BT_3784) (Bacteroides thetaiotaomicron, UniProt Q8A182); assay: Inhibition of Bacteroides thetaiotaomicron GH92 alpha-mannosidase 3784 assessed as reduction of mannose release using 4NP-mannopyranoside substrate; outline: as §1
[11] = biological target: Alpha-1,2-mannosidase family protein (BT_4093) (Bacteroides thetaiotaomicron, UniProt Q8A0C8); assay: Inhibition of Bacteroides thetaiotaomicron GH92 alpha-mannosidase 4093 assessed as reduction of mannose release using 4NP-mannopyranoside substrate; outline: as §1
[12] = biological target: T1, Alpha-1,2-mannosidase (BT_2199) (Bacteroides thetaiotaomicron, UniProt Q8A5N9); assay: Inhibition of Bacteroides thetaiotaomicron GH92 alpha-mannosidase 2199 assessed as reduction of mannose release using 4NP-mannopyranoside substrate
T1 sequence (Q8A5N9 whole entry): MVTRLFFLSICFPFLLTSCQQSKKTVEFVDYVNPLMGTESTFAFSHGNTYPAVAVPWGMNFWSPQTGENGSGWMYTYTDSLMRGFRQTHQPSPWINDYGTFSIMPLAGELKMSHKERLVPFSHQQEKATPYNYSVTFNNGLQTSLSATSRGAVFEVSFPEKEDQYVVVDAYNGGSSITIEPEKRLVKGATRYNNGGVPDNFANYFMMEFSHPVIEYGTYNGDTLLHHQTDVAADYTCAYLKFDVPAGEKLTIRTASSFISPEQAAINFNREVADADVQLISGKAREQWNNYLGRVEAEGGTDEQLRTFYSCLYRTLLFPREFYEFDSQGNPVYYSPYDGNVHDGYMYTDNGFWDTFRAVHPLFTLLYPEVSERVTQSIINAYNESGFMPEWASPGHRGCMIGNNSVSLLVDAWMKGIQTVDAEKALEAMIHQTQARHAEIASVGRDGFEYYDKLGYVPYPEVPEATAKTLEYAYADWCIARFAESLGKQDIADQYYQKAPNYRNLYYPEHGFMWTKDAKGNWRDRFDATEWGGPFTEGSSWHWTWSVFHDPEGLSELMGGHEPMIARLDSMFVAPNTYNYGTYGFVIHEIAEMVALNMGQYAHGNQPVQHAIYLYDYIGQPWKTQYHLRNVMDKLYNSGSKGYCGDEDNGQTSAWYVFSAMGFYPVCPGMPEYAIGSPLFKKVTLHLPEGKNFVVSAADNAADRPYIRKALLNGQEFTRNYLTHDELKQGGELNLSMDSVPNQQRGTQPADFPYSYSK
Outline: (§2)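 Recombinant enzymes expressed in E. coli. Bt3990 was purified by IMAC, anion exchange and size exclusion; Bt2199 by IMAC only. Ki was measured with at least five inhibitor concentrations at a substrate concentration ≪ Km for each enzyme. Ki was taken as the x-axis intercept of a plot of […] against inhibitor concentration.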

[13] = biological target: Alpha-1,2-mannosidase (BT_1878) (Bacteroides thetaiotaomicron, UniProt Q8A6K3); assay: Inhibition of Bacteroides thetaiotaomicron GH92 alpha-mannosidase 1878 assessed as reduction of mannose release using 4NP-mannopyranoside substrate; outline: as §1
[14] = biological target: Alpha-1,2-mannosidase (BT_3965) (Bacteroides thetaiotaomicron, UniProt Q8A0Q6); assay: Inhibition of Bacteroides thetaiotaomicron GH92 alpha-mannosidase 3965 assessed as reduction of mannose release using 4NP-mannopyranoside substrate; outline: as §1
[15] = biological target: Alpha-1,2-mannosidase (BT_4092) (Bacteroides thetaiotaomicron, UniProt Q8A0C9); assay: Inhibition of Bacteroides thetaiotaomicron GH92 alpha-mannosidase 4092 assessed as reduction of mannose release using 4NP-mannopyranoside substrate; outline: as §1
[16] = biological target: Alpha-1,2-mannosidase (BT_3990) (Bacteroides thetaiotaomicron, UniProt Q8A0N1); assay: Inhibition of Bacteroides thetaiotaomicron GH92 alpha-mannosidase 3990 assessed as reduction of mannose release using 4NP-mannopyranoside substrate; outline: as §2

Sequence of Alpha-1,2-mannosidase (BT_2948) (Q8A3K6 whole entry, change not shown): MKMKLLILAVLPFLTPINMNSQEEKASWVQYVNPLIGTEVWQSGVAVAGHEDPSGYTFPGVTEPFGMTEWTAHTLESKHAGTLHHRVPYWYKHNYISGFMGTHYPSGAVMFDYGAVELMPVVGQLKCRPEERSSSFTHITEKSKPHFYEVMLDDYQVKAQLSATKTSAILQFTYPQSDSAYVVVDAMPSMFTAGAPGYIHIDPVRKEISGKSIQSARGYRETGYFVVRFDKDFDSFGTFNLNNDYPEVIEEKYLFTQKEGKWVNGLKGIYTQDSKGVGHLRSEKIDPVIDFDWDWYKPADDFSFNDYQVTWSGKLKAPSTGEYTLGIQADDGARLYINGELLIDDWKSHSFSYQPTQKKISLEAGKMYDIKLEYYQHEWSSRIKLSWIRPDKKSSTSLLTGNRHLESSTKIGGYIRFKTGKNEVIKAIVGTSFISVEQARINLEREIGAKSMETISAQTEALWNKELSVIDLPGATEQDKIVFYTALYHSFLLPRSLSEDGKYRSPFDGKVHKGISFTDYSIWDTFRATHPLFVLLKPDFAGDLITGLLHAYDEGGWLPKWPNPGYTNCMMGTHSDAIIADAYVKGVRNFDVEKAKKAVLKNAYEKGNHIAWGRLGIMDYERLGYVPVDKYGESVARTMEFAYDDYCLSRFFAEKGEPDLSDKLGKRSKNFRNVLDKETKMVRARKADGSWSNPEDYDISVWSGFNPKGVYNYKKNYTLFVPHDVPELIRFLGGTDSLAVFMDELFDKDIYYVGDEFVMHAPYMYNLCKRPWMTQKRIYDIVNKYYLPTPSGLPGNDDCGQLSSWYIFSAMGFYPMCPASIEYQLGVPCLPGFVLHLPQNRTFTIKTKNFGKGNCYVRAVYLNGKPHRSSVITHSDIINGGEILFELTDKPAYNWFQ
Sequence of Alpha-1,2-mannosidase, putative (BT_4073) (Q8A0E8 whole entry, change not shown): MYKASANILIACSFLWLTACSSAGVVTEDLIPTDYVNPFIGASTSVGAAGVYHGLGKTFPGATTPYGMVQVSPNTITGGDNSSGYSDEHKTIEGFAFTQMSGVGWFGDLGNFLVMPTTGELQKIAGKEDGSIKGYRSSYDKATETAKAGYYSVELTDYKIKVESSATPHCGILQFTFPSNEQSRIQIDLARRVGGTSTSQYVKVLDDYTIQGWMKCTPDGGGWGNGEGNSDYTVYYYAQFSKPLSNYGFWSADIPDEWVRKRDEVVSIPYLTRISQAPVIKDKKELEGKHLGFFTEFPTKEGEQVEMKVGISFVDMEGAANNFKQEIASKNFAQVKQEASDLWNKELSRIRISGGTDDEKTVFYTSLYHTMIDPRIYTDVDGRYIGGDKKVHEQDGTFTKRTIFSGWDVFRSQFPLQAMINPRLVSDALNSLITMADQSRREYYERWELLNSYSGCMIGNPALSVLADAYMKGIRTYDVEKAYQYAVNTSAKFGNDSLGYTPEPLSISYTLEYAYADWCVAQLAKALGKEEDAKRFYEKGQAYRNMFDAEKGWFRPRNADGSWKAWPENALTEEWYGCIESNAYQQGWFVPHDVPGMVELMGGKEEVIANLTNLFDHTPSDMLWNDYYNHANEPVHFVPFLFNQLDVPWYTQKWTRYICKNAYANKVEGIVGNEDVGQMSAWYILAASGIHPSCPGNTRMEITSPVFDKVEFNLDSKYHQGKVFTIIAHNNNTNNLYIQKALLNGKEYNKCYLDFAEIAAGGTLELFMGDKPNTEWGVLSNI
Sequence of Alpha-1,2-mannosidase (BT_1878) (Q8A6K3 whole entry, change not shown): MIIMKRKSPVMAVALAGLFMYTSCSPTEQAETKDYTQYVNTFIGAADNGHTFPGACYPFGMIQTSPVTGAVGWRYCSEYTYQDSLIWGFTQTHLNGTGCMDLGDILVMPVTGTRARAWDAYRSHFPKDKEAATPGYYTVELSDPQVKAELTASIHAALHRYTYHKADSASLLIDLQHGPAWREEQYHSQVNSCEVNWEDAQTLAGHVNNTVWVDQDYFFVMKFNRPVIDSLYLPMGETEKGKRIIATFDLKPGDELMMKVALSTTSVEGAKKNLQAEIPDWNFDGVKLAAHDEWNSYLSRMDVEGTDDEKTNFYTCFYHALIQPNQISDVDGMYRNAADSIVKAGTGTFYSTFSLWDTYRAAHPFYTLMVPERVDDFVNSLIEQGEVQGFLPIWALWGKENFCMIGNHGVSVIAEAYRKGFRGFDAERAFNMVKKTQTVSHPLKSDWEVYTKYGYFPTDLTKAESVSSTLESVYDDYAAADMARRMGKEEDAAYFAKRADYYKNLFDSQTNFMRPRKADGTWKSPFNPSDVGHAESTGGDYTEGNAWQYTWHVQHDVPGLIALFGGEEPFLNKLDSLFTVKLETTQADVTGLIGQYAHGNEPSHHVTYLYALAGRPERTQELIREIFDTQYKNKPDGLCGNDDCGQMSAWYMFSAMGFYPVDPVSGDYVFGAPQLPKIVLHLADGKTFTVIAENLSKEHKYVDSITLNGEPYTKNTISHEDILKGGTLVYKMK
Sequence of Alpha-1,2-mannosidase family protein (BT_4093) (Q8A0C8 whole entry, change not shown): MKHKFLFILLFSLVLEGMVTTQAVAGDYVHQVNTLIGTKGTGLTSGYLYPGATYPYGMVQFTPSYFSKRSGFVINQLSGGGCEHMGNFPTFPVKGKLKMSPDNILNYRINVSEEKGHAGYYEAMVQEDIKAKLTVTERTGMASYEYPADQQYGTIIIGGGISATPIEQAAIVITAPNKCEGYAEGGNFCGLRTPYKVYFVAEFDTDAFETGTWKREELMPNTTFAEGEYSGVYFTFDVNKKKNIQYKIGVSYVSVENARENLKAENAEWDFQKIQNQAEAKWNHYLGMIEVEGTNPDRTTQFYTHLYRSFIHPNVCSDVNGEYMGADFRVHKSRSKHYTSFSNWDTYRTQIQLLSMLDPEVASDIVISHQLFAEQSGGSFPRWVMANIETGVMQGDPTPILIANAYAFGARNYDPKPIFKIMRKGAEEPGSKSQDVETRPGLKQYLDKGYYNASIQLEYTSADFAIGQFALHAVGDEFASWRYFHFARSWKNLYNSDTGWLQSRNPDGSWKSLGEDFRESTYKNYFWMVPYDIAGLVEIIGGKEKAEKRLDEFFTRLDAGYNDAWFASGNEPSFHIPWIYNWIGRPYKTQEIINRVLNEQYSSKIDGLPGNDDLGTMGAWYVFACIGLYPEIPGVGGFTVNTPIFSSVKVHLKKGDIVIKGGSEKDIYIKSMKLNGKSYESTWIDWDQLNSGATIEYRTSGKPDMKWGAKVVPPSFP
Sequence of Alpha-1,2-mannosidase (BT_3784) (Q8A182 whole entry, change not shown): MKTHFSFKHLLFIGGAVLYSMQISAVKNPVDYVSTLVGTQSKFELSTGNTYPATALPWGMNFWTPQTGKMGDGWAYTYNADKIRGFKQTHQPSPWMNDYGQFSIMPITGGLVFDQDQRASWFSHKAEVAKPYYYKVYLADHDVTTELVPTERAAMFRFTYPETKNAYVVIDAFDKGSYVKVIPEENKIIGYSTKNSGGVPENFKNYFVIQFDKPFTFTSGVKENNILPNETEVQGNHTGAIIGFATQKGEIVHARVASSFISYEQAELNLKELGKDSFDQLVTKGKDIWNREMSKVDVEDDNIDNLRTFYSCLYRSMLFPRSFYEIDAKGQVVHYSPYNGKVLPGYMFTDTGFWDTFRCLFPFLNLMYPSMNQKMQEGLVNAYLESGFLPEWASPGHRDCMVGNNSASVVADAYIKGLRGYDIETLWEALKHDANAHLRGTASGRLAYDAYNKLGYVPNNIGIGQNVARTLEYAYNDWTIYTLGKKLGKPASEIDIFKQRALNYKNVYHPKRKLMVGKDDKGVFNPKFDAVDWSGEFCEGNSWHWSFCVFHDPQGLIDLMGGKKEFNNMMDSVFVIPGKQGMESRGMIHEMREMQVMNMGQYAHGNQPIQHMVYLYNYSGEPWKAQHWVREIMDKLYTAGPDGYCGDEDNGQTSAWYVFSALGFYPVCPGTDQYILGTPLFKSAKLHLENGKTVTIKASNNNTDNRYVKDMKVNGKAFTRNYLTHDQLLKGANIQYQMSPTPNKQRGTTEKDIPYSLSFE
Sequence of Alpha-1,2-mannosidase (BT_3994) (Q8A0M7 whole entry, change not shown): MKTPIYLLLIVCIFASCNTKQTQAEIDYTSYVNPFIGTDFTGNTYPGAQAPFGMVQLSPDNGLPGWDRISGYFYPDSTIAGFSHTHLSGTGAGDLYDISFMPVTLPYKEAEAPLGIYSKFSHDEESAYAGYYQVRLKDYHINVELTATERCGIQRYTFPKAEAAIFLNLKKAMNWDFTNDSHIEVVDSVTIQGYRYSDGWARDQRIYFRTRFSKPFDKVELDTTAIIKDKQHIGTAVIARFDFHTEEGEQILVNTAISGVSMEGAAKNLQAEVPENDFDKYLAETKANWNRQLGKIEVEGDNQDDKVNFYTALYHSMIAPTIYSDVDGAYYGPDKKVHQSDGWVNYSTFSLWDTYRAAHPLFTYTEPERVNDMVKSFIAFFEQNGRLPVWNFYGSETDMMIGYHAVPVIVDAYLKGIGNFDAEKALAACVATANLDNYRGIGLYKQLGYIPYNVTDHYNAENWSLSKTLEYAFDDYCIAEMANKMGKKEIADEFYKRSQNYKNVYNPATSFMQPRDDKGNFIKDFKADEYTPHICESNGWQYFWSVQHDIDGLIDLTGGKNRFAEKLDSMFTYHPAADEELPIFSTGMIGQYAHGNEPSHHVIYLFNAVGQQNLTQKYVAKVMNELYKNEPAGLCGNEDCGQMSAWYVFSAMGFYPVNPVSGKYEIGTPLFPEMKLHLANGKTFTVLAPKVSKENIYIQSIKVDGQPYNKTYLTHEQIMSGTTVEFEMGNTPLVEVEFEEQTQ

## OC[C@@H]1[C@@H](O)[C@H](O)[C@H](O)c2nccn21 [MANNOIMIDAZOLE]
[1]
  Ki: 260 µM
[2]
  Ki: 600 µM
[3]
  Ki: 270 µM
[4]
  Ki: 790 µM
[5]
  Ki: 1 µM
[6]
  Ki: 46 µM
[7]
  Ki: 43 µM
[8]
  Ki: 70 µM
[9]
  Ki: 360 µM
[10]
  Ki: 5800 µM
[11]
  Ki: 860 µM
[12]
  Ki: 90 µM
[13]
  Ki: 1800 µM
[14]
  Ki: 0.4 µM
[15]
  Ki: 1600 µM

## OC[C@H]1NC[C@@H](O)[C@@H](O)[C@@H]1O [DEOXYMANNOJIRIMYCIN]
[12]
  Ki: 13000 µM
[16]
  Ki: 12000 µM
